# Assay outcomes deposited in PubChem BioAssay by several laboratories.
# TLR4-MyD88 BLA: blocks binding of human TLR4 to MyD88. HeLa CL3-4 TLR4/MyD88 BLA complementation, FRET ratio. inhibition, % at 8.4 µM. 200,000 tested, 0.18% active. AID 861; in the data active means inhibition above about 25%;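 further: 0% = vehicle and 100% = reference inhibitor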
# Target sequence (O00206 whole entry, looked up): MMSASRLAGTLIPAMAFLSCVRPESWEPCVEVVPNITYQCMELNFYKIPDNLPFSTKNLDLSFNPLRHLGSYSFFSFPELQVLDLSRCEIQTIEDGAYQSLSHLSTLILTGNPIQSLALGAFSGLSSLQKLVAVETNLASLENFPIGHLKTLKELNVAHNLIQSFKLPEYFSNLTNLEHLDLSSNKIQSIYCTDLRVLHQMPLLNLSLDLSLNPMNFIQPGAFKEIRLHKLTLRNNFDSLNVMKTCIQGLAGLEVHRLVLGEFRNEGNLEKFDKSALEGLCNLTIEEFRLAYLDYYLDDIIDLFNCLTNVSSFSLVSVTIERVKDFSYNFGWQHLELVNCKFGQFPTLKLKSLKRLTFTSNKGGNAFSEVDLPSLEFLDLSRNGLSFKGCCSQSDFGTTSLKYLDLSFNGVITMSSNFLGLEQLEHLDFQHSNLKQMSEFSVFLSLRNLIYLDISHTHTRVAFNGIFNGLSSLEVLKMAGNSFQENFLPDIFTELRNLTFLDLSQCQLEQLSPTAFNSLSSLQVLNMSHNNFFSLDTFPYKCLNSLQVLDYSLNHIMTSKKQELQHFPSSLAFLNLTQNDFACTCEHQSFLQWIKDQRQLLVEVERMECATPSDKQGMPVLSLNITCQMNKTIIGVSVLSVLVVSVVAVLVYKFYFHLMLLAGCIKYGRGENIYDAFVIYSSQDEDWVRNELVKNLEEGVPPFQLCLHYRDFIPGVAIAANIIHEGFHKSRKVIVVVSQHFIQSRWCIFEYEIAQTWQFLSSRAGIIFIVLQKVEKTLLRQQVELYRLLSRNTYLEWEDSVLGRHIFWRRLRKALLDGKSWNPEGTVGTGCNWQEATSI
# Target sequence (Q99836 whole entry, looked up): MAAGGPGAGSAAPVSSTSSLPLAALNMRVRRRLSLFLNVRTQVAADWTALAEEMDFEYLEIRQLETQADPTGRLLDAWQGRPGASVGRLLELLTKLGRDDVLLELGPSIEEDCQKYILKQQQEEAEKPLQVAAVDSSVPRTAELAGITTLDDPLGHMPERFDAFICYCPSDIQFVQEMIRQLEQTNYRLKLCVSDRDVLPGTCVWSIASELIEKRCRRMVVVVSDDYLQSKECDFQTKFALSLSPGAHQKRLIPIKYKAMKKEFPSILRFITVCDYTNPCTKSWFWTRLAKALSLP
# CHOP inhibitor: blocks CHOP induction under ER stress. CHO-K1 CHOP-promoter luciferase, tunicamycin-induced, 15-18 h. 220,000 tested, 3.8% active. inhibition, % at 10 µM;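 active means compounds that reduced the stress-induced luciferase reporter signal by more than about 70% of percent inhibition, limit read from the data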;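 further: 0% = tunicamycin plus vehicle and 100% = wells without tunicamycin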
# TLR9-MyD88 inh: TLR9-MyD88 interaction inhibition. AID 504734. CHO BLA complementation TLR9-MyD88, CCF4 FRET ratio. 340,000 tested, 0.21% active. inhibition, % at 4.98 µM;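 active means inhibition above the mean over all tested compounds plus 3 SD, cut at about 21% in these data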;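 further: 0% = DMSO only wells and 100% = clavulanate BLA inhibitor control wells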
# UPR CHOP act: apoptotic UPR (CHOP) activation; CHO-CHOP luciferase reporter, luminescence; percent of tunicamycin response over DMSO baseline; 330,000 tested, 0.34% active; activation, % at 10 µM;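 active means at 10 µM dose, activation of 40% or more, normalized to positive control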;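 further: 100% = tunicamycin at 10 µg/mL and 0% = DMSO alone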
#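 System: CHO CHOP reporter cells. Amount: 500 cells per well. Buffer or medium: F12 medium, 10% FBS. Compound dosing: one dose, 10 µM in 0.5% DMSO. Incubation: 6 h compound exposure at 37 °C after overnight seeding. Technique: Steady-Glo luciferase luminescence. Benchmarks: tunicamycin and DMSO controls.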
# XBP1 UPR activ: adaptive UPR (XBP1) activation. CHO-XBP1 luciferase reporter, IRE1-XBP1 UPR activation, luminescence; percent of tunicamycin response, DMSO as zero. activation, % at 20 µM. 330,000 tested, 0.33% active;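 active means versus positive control, 20 µM dose yields 30% or more activation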;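 further: 100% = tunicamycin at 10 µg/mL and 0% = DMSO only wells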
#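 assay system = CHO-XBP1 luciferase reporter cells | amount = 1000 cells/well | buffer or medium = F12 plus 10% FBS | compound dosing = single point, 20 µM final compound, 1% DMSO | incubation = 16-18 h cell attachment at 37 °C, then 6 h compound exposure | detection = Steady-Glo luminescence read | controls = tunicamycin 10 µg/mL and vehicle-only wells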
# NOD2-RIPK2 inh: NOD2-RIPK2 protein interaction inhibition; AID 624267; CHO BLA complementation NOD2-RIPK2, CCF4 ratio; inhibition, % at 4.98 µM; 360,000 tested, 0.38% active; in the data active means inhibition above about 21%;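 further: 0% = vehicle only and 100% = reference blocker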
# CHOP UPR conf: apoptotic UPR (CHOP) activation, confirmed. 1,000 tested, 64% active. shares compounds with UPR CHOP act. AID 463112. CHO-CHOP cells, CHOP-luciferase reporter luminescence; percent of tunicamycin response, DMSO as zero. activation, % at 10 µM; in the data active means activation above about 33%;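 further: 0% = DMSO wells and 100% = tunicamycin 10 µg/mL wells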
# XBP1 UPR conf: adaptive UPR (XBP1) activation, confirmed | 1,000 tested, 63% active | CHO-XBP1 IRE1-XBP1 luciferase reporter, luminescence | AID 485299 | activation, % at 20 µM | shares compounds with XBP1 UPR activ;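 active means reporter signal at least 30% of the positive control's activation in two or more of four replicate wells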;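 further: plate controls were DMSO negative control for no effect and tunicamycin 10 µg/mL positive control for full effect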
# Numbers without * were called inactive; nt = no result shown. This excerpt belongs to a sample that is enriched for hits.
SMILES,TLR4-MyD88 BLA,CHOP inhibitor,TLR9-MyD88 inh,UPR CHOP act,XBP1 UPR activ,NOD2-RIPK2 inh,CHOP UPR conf,XBP1 UPR conf
O=C(C(=O)N1CCC(Cc2ccccc2)CC1)c1ccccc1Br,nt,nt,nt,nt,nt,-6,nt,nt
Cc1ccc(Cn2c(C(C)Nc3nc(-c4ccc(F)cc4)cs3)nc3cc(Cl)c(Cl)cc32)cc1 (centres undefined),nt,nt,6,2,35*,-3,nt,30*
CC(C)N(C(=O)CSc1nnc(Cn2nnc3ccccc32)n1C)C(C)C,6,3,-4,1,5,-6,nt,nt
N#C/C(=C\c1ccc(N2CCCC2)c([N+](=O)[O-])c1)c1nc2ccccc2[nH]1,2,67,11,6,111*,8,nt,71*
O=C(Nc1nc2ccccc2s1)c1cc2c(s1)-c1ccccc1OC2,-34,22,1,24,134*,-15,nt,93*
Cc1ccccc1NC(=O)c1ccc(N/N=C/c2ccccc2O)c([N+](=O)[O-])c1,5,19,-18,48*,45*,-6,71*,71*
CC1CCC(C(C)C)C(OC(=O)COC(=O)c2cccn2C)C1 (centres undefined),6,5,10,-1,-3,-3,nt,nt
O=C(Nc1ccc(C(=O)N2CCN(c3ccccc3)CC2)cc1)C1=CSCCO1,nt,nt,1,1,-3,-26,nt,nt
Cc1ccc(C(C[N+](=O)[O-])n2nc(C)cc2C)cc1 (centres undefined),19,-28,-2,57*,55*,-5,83*,20
CN(Cc1ccccc1C#N)S(=O)(=O)c1cccs1,nt,nt,-6,0,3,-5,nt,nt
CCOc1ccc(-n2nc3ccc(NC(=O)c4ccc5c(c4)OCCO5)cc3n2)cc1,2,76*,-6,73*,155*,10,20,122*
OCCCn1c(C2CCCN2c2nc(-c3ccc(Cl)cc3)cs2)nc2cc(Cl)c(N3CCCCC3)cc21 (centres undefined),nt,nt,1,88*,122*,10,24,198*
CN(C)C(=O)N1CCC(C(=O)NCc2ccc(F)cc2Cl)CC1,-8,21,2,1,-5,11,nt,nt
O=C(Nc1nc(-c2ccc(F)c(F)c2)cs1)Nc1ccc(F)cc1F,nt,nt,7,47*,74*,-2,53*,123*
Cc1ccc(C)c(N2CCN(C(=O)CCS(=O)(=O)c3ccc4c(c3)CCN4C(=O)C3CC3)CC2)c1,nt,nt,6,0,1,-11,nt,nt
Nc1nc(NCC2CCCO2)nc(Nc2cccc(Cl)c2)c1[N+](=O)[O-] (centres undefined),nt,28,2,1,36*,-9,nt,1
C=CCc1ccccc1Oc1cc(OC)nc(N)n1,nt,nt,3,-1,-3,2,nt,nt
O=C(O)c1ccc(/C=C/c2nc3sc4c(c3c(=O)[nH]2)CCC4)cc1,-4,-1,4,1,-2,1,nt,nt
CC(C)c1ccc(NC(=O)Cn2c(=O)oc3ccccc32)cc1,nt,nt,0,1,2,-5,nt,nt
CCCCCCCC(=O)Nc1ccc(C(=O)N/N=C/c2cccc([N+](=O)[O-])c2)cc1,-2,66,3,193*,237*,-7,183*,145*
CCSC(=O)NC12CC3CC(CC(C3)C1)C2,-1,52,1,0,-4,-14,nt,nt
COc1cc(/C=N/NC(=O)NC23CC4CC(CC(C4)C2)C3)ccc1O,nt,nt,3,0,44*,-4,nt,24
CCOc1cc(/C=C2/C(=N)N3C=CSC3=NC2=O)ccc1OCCCOc1ccccc1C,-7,85*,-10,78*,265*,-5,36*,134*
Cc1ccc(-c2nn(-c3ccccc3)cc2/C=C/C(=O)Nc2nccs2)cc1,-9,93*,9,45*,50*,-8,13,26
Cc1ccc(NC(=O)c2ccc(N/N=C/c3cccc(O)c3)c([N+](=O)[O-])c2)cc1,0,69,3,63*,51*,0,52*,39*
SMILES,TLR4-MyD88 BLA,CHOP inhibitor,TLR9-MyD88 inh,UPR CHOP act,XBP1 UPR activ,NOD2-RIPK2 inh,CHOP UPR conf,XBP1 UPR conf
CC(c1ccccc1C(O)c1ccccc1)N(C)C (centres undefined),7,25,-5,-2,0,6,nt,nt
COc1ccc(/C=C2\SC(=S)N(CCC(=O)Nc3ccc(C(=O)O)cc3)C2=O)cc1,nt,nt,10,4,0,3,nt,nt
FC(F)(F)c1nnc2c(Sc3ccccc3)nc3ccc(Cl)cc3n12,1,-104,6,233*,115*,-14,152*,124*
O=C1NC(O)=NC1(c1ccccc1)c1ccccc1,nt,-21,nt,nt,nt,nt,nt,nt
COc1ccc(Cn2c(SCc3ccc(C)cc3)nc3cc(OC)c(OC)cc3c2=N)cc1Cl,-5,72*,3,88*,32*,5,39*,7
Oc1cc(-c2cccnc2)cc2cccnc12,nt,nt,14,96*,46*,-3,74*,34*
O=S1(=O)C[C@@H](N2CCN(CC3CC3)CC2)[C@H](COCc2ccccc2)N1,nt,nt,nt,nt,nt,4,nt,nt
COC(=O)[C@]12CCCCC=C1N(Cc1ccccc1)C(=O)[C@H](CC(=O)NCc1cccc(C(F)(F)F)c1)C2,nt,nt,nt,nt,nt,4,nt,nt
COc1ccc([N+](=O)[O-])cc1NC(=O)C(C)c1ccccc1 (centres undefined),2,58,13,1,-3,-5,nt,nt
O=CC1=C(c2ccccc2)Oc2ccccc2O1,nt,nt,-7,67*,37*,-6,72*,33*
CCOc1ccc2nc(NC3=NC(C)(C)C=C(C)N3)nc(C)c2c1,-1,4,-9,-2,1,-2,nt,nt
COc1ccc(/C=C/C(=O)c2cc(Br)ccc2OC(=O)c2ccco2)cc1OC,-2,-93,-6,-1,-1,-1,nt,nt
Cc1sc(NC(=O)c2cc(-c3ccc(Cl)cc3)nc3ccccc23)c(C(N)=O)c1C,-5,-25,1,107*,199*,2,85*,183*
O=c1[nH]c(-c2ccc(-c3cccc(Cl)c3)o2)nc2ccccc12,nt,nt,1,74*,92*,13,105*,176*
COC(=O)c1c(NC(=S)NN2CCN(C)CC2)sc2c1CCC(C)C2 (centres undefined),-13,64,-9,10,34*,2,nt,20
